{"source": "ChEMBL document CHEMBL3045555", "about": "“Structure elucidation and antifungal activity of an anthracycline antibiotic, daunomycin, isolated from Actinomadura roseola” (J Agric Food Chem, 2000)", "key": {"Phytophthora capsici [1]": {"tested_on": "Phytophthora capsici", "assay": "Antifungal activity against Phytophthora capsici in pepper plants assessed as decrease in Phytophthora blight disease at 100 ug/ml", "format": "functional, organism-based", "how_it_was_run": "(§1)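 Pepper plants raised at 28 °C with 16 h light per day. Antibiotic in methanol, diluted, was sprayed onto plants at first-branch stage 1 day before inoculation. Stems were slit 1 cm above soil and covered with cotton soaked in 1 × 105 zoospores mL-1 P. capsici, then taped. Disease was rated daily on a 0–5 severity scale; values are means of 10 plants per treatment.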"}, "Phytophthora capsici [2]": {"tested_on": "Phytophthora capsici", "assay": "Antifungal activity against Phytophthora capsici in pepper plants assessed as decrease in Phytophthora blight disease at 50 ug/ml", "format": "functional, organism-based", "how_it_was_run": "as §1"}}, "note": "Activity calls are given as the source filed them. The rule behind the calls is not given here."}
{"smiles": "COCC(=O)N(c1c(C)cccc1C)C(C)C(=O)OC", "note": "(configuration not stated)", "values": [{"measurement": "Activity", "setting": "Phytophthora capsici [1]", "value": "Active"}, {"measurement": "Activity", "setting": "Phytophthora capsici [2]", "value": "Active"}]}
